Laboratory results reported in ChEMBL document CHEMBL2086283, “Novel 4-aminoquinoline-pyrimidine based hybrids with improved in vitro and in vivo antimalarial activity” (ACS Med Chem Lett, 2012).
Activity calls are given as the source filed them. No cut-off for these calls is given here.

Columns and labels:
[1] = test system: Vero; assay: Cytotoxicity against african green monkey Vero cells after 48 hrs by neutral red assay; format: cell-based; details: chlorocebus sabaeus
Outline: (§1)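 Mammalian cell cytotoxicity was measured as IC50 in Vero (monkey kidney fibroblasts), LLC-PK11 (pig kidney epithelial) and HepG2 (human hepatoma) cells. The highest concentration tested was 60 μM. Values are the mean of two independent experiments ± SD.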

[2] = Selectivity index, ratio of IC50 for african green monkey Vero cells to IC50 for chloroquine-sensitive Plasmodium falciparum D6; format: toxicity, cell-based; details: read-out: Ratio IC50
Outline: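 SI is the IC50 for cytotoxicity to Vero cells (monkey kidney fibroblasts) divided by the antimalarial IC50 against the named P. falciparum clone. Cytotoxicity was tested up to 60 μM.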

[3] = test system: Plasmodium falciparum; assay: Antiplasmodial activity against chloroquine-resistant Plasmodium falciparum W2 infected in red blood cells up to 19 uM after 72 hrs by parasitic LDH assay; format: functional, organism-based
Outline: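 In vitro P. falciparum growth inhibition (D6 CQ-sensitive clone; W2 CQ-resistant clone). IC50 is the concentration giving 50% growth inhibition. Values are the average of two independent experiments ± SD. Highest concentration tested 19 μM.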

[4] = test system: Plasmodium berghei; assay: Antimalarial activity against Plasmodium berghei infected in mouse assessed as suppression in parasitemia at 100 mg/kg, po administered QD for 3 days measured on day 5 relative to control; format: functional
Outline: (§2)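 P. berghei-infected mice, 5 per group, dosed by oral gavage once daily on days 0, 1 and 2 postinfection, with a vehicle control arm. Mice were followed to day 28 postinfection for apparent toxicity, parasitemia and survival. Parasitemia suppression is expressed against mean vehicle-control parasitemia set as 100%, and cure is the number cured per 5 mice.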

[5] = test system: Plasmodium berghei; assay: Antimalarial activity against Plasmodium berghei infected in mouse assessed as suppression in parasitemia at 100 mg/kg, po administered QD for 3 days measured on day 7 relative to control; format: functional; outline: as §2
[6] = test system: Mus musculus; assay: Toxicity in mouse infected with Plasmodium berghei assessed as host survival at 100 mg/kg, po administered QD for 3 days measured on day 28; format: organism-based; design: dose 100 mg/kg, route oral; details: in vivo, 72 h
[7] = test system: Plasmodium berghei; assay: Antimalarial activity Plasmodium berghei infected in mouse assessed as mean survival time at 100 mg/kg, po administered QD for 3 days (reference value: 15.2 days); format: functional
[8] = test system: Plasmodium berghei; assay: Antimalarial activity Plasmodium berghei infected in mouse assessed as cure from infection at 100 mg/kg, po administered QD for 3 days measured on day 28; format: functional, organism-based; design: dose 100 mg/kg; outline: as §2
[9] = test system: Vero; assay: Cytotoxicity against african green monkey Vero cells up to 60 uM after 48 hrs by neutral red assay; format: cell-based; details: chlorocebus sabaeus; outline: as §1
[10] = Cytotoxicity against pig LLC-PK11 cells up to 60 uM after 48 hrs by neutral red assay; format: cell-based, Sus scrofa; details: llc-pk11, 48 h; outline: as §1
[11] = test system: HepG2; assay: Cytotoxicity against human HepG2 cells up to 60 uM after 48 hrs by neutral red assay; format: cell-based; details: hepg2, 48 h; outline: as §1

Compound	IC50 [1]	selectivity ratio [2]	Activity [3]	Activity [4]	Activity [5]	Activity [6]	MST [7]	Activity [8]	Activity [9]	Activity [10]	Activity [11]
CCc1nc(N)nc(N)c1-c1ccc(Cl)cc1 [PYRIMETHAMINE]	18.2 µM	1820	inactive	–	–	–	–	–	–	–	–
CCN(CC)CCCC(C)Nc1ccnc2cc(Cl)ccc12 (stereo unspecified) [CHLOROQUINE]	–	–	–	100%	100%	Non-toxic	28 days	inactive	Non-toxic	Non-toxic	Non-toxic
